Screens deposited in PubChem by several laboratories.
XBP1 UPR activ – activators of adaptive XBP1 UPR arm, primary screen, cell-based, CHO-XBP1 luciferase reporter, luminescence, uHTS; IRE1-XBP1 UPR activation; percent of tunicamycin response, DMSO as zero; activation, % at 20 µM; 330,000 compounds, 0.33% hits;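 active = versus positive control, 20 µM dose yields 30% or more activation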;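 also: 100% = tunicamycin at 10 µg/mL and 0% = DMSO only wells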
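Material: CHO-XBP1 cells stably carrying IRE1-XBP1-driven luciferase reporter | Medium: F12 with 10% serum | Compound dosing: 20 µM single concentration, DMSO 1% | Incubation: Overnight seeding at 37 °C, 6 h compound treatment at 37 °C | Detection: Steady-Glo luminescence read | Read-out basis: % activation of reporter signal versus tunicamycin and DMSO controls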
FXN GAA850 act – FXN promoter activators, primary screen, cell-based, luciferase luminescence, HEK293 lucGAA850; AID 540364, 2011; 360,000 compounds, 0.56% hits; activation, % at 6 µM; HEK293 lucGAA850 FXN promoter luciferase reporter, 24 h; percent of 10 µM SAHA response;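 active = activation above the average of all compounds screened plus 3 SD, cutoff fixed separately per campaign, cut at about 7.5% in these data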;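 also: 0% = DMSO wells and 100% = 10 µM SAHA wells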
CHOP UPR activ – activators of apoptotic CHOP UPR arm, primary screen, cell-based, CHO-CHOP luciferase reporter, luminescence, uHTS; activation, % at 10 µM; AID 449763, 2010; 330,000 compounds, 0.34% hits; UPR activation; percent of tunicamycin response over DMSO baseline;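 active = at 10 µM dose, activation of 40% or more, normalized to positive control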;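 also: 100% = tunicamycin at 10 µg/mL and 0% = DMSO alone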
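System: CHO-CHOP luciferase reporter cell line; amount: 500 cells/well; buffer or medium: F12 medium containing 10% fetal bovine serum; incubation: 6 h compound exposure at 37 °C after overnight seeding; measured by: luciferase luminescence after 10 min with Steady-Glo reagent; evaluation: % reporter activation, DMSO baseline versus tunicamycin full activation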
CHOP inhibitor – inhibitors of CHOP promoter induction, primary screen, cell-based, unfolded protein response, luciferase reporter | CHO-K1 CHOP-promoter luciferase, tunicamycin-induced, 15-18 h | inhibition, % at 10 µM | 220,000 compounds, 3.8% hits;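 active = compounds that reduced the stress-induced luciferase reporter signal by more than about 70% of percent inhibition, limit read from the data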;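 also: 0% = tunicamycin plus vehicle and 100% = wells without tunicamycin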
XBP1 UPR conf – IRE1-XBP1 UPR arm activators, confirmation, cell-based, CHO-XBP1 luciferase reporter, luminescence, single concentration; 1,000 compounds, 63% hits; shares compounds with XBP1 UPR activ; activation, % at 20 µM;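 active = reporter signal at least 30% of the positive control's activation in two or more of four replicate wells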;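 also: plate controls were DMSO negative control for no effect and tunicamycin 10 µg/mL positive control for full effect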
GAA30 counter – GAA30 FXN promoter activators, confirmation, counter-screen for GAA850 frataxin promoter activator project, cell-based, luminescence, HEK293, lucGAA30, triplicate. activation, % at 6 µM. HEK293 lucGAA30 FXN promoter luciferase, 24 h; DMSO = 0%, 5 µM ipriflavone = 100%. shares compounds with FXN GAA850 act. 1,900 compounds, 66% hits;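 active = mean activation above the mean of solvent-only control wells plus 3 SD, cut at about 22% in these data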;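 also: counterscreen of GAA850 promoter hits where activity marks nonselective or luminescence artifacts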
FXN GAA850 conf – FXN GAA850 promoter activators in reporter cells, confirmation, cell-based, luminescence, HEK293 lucGAA850, triplicate. shares compounds with FXN GAA850 act. HEK293 lucGAA850 FXN promoter luciferase reporter, 24 h; 100% = activation by SAHA. activation, % at 6 µM. 1,900 compounds, 86% hits. AID 588351, 2011;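 active = mean activation above a set limit taken from the primary screen, cut at about 8% in these data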;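 also: 0% = DMSO wells and 100% = 10 µM SAHA wells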
Starred values were filed as active, the others as inactive; / = no result shown. Many of the other results were omitted from the sample, so hits are more common in it than they were.

SMILES	XBP1 UPR activ	FXN GAA850 act	CHOP UPR activ	CHOP inhibitor	XBP1 UPR conf	others
Cc1ccc(C(NC(=O)C2CCN(CCOc3ccccc3)CC2)c2ccccn2)cc1 (configuration not stated)	/	0	/	/	/
COc1cc(/C=C/c2ccc3cccc(O)c3n2)cc(Cl)c1OC	66*	13*	19	/	17	GAA30 counter=-79;FXN GAA850 conf=-23
C#CCOCCOCCOCCNc1nc(N2CCN(C(=O)CCCCCCCCCCNC(=O)[C@H](CCCCN)n3cc(C[C@@H](C)CC)nn3)CC2)nc(N2CCN(C(=O)CCCCCCCCCCNC(=O)[C@H](CCCN=C(N)N)n3cc(C[C@@H](C)CC)nn3)CC2)n1	31*	0	12	/	29*
C[C@@H]1ON(C)[C@H]2C[C@H]3c4[nH]c5ccc(-c6ccc7c(c6)OCO7)cc5c4CCN3C[C@@H]12	/	-2	/	/	/
O=C(c1cc(C2CCCCN2S(=O)(=O)c2ccc(F)cc2F)on1)N1CCOCC1 (configuration not stated)	/	-1	/	/	/
COC(=O)c1nn(-c2ccccc2)nc1-c1nn(-c2ccccc2)nc1C(=O)OC	39*	4	5	-13	18
CCOc1cc(/C=C(\C#N)c2[nH]nc(N)c2C#N)ccc1O	32*	1	18	27	51*
COc1ccc(-c2cc(C(F)F)n3ncc(C(=O)N4CCc5ccccc5C4)c3n2)cc1	38*	-12	-1	51	73*
CCC(=O)Nc1cc(ON=C(C)C)cc([N+](=O)[O-])c1	/	2	/	10	/
Cc1cc(C)c2c(c1)/C(=N\N=c1\sc3ccccc3n1C)C(=O)N2	30*	2	18	69	28
OCC[C@@H]1C[C@H](O)[C@@H](O)[C@@]2(OCc3cc(C(F)(F)F)ccc32)O1	/	-1	/	/	/
Cc1cnc(C)c(Nc2nc(C(N)c3ccccc3)cs2)n1 (configuration not stated)	/	0	/	/	/
OC[C@H]1O[C@@H](n2cnc3c(NC4CCCC4)nc(Cl)nc32)[C@H](O)[C@@H]1O	-8	8.5*	0	/	/	GAA30 counter=31*;FXN GAA850 conf=18*
C=CCN=C1S/C(=C/c2cccc([N+](=O)[O-])c2)C(=O)N1CC=C	33*	4	9	-9	47*
c1ccc(OCCNc2ccn3nc(-c4cccs4)cc3n2)cc1	/	4	/	/	/
COc1cc(/C=N/Nc2nc(Nc3ccc(C)cc3)nc(-n3nc(C)cc3C)n2)cc(OC)c1OC	50*	-8	14	22	69*
Clc1ccc(C=Cc2ccccn2)c(Cl)c1	/	7.7*	/	/	/	GAA30 counter=120*;FXN GAA850 conf=37*
COc1ccc(-c2csc(C(O)c3ccc(F)cc3)n2)cn1 (configuration not stated)	/	1	/	/	/
Cc1c(C(=O)NCc2ccc3c(c2)OCCO3)sc(=O)n1Cc1cccc(C(F)(F)F)c1	/	2	/	/	/
O=C(NCC1CCCO1)c1nn2c(C(F)(F)F)cc(-c3cc(Br)cs3)nc2c1Br (configuration not stated)	42*	2	6	/	40*
CCC(=O)Nc1nc2ccc([N+](=O)[O-])cc2s1	-2	0	5	9	/
O=C(CSc1nnc(CNC(=O)C23CC4CC(CC(C4)C2)C3)n1-c1ccccc1)Nc1ccc(F)cc1	-1	3	-1	51	/
COc1cc(OC)cc(C(=O)Nc2ccccc2-c2nnn(CC(=O)Nc3cc(C)on3)n2)c1	327*	-1	2	/	1
Nc1ncnc2c1ccn2[C@H]1CN(Cc2ccc(Cl)cc2)C[C@@H](CO)O1	/	1	/	/	/
CC(=O)Nc1sc(C)c(C)c1C(=O)OCC(=O)Nc1cccc(C)c1	37*	0	1	/	5
SMILES	XBP1 UPR activ	FXN GAA850 act	CHOP UPR activ	CHOP inhibitor	XBP1 UPR conf	others
CCOc1ccc(NC(=O)C(Cc2ccccc2)N2C(=O)c3cccc4cccc(c34)C2=O)cc1 (configuration not stated)	65*	1	19	-6	69*
Cc1ccc(NS(=O)(=O)c2cc([N+](=O)[O-])ccc2N/N=C/c2sc(N3CCOCC3)nc2-c2ccccc2)c(C)c1	36*	2	31	61	31*
CN(C)c1ccc(CNC(=O)C2Cc3c(-c4cccc(C(N)=O)c4)ccnc3O2)cc1 (configuration not stated)	/	0	/	/	/
COc1ccc(-c2ncncc2-c2csc(C)n2)c(O)c1OC	1	2	-3	1	/
O=C1NC(=O)/C(=C/c2cccc([N+](=O)[O-])c2)N1	-4	2	-1	11	/
Cc1noc(C)c1C(=O)N1CCC1(C)C(=O)NS(=O)(=O)c1cccc(OC(F)F)c1 (configuration not stated)	/	0	/	/	/
COc1cc(C(=O)N2CCC2(C)C(=O)O)cc(OC)c1OC (configuration not stated)	/	0	/	/	/
CCN(CC(=O)Nc1ccc(OC)cc1)C(=O)C1CC(=O)N(Cc2ccccc2)C1 (configuration not stated)	/	-1	/	/	/
CCCC#Cc1ccc2c(c1)O[C@H](CN(C)S(=O)(=O)c1cccc(OC)c1)[C@H](C)CN([C@H](C)CO)S2(=O)=O	/	2	/	/	/
COc1ccc(OC)c(NC(=O)c2oc3ccccc3c2NC(=O)C2CC2)c1	60*	3	1	/	40*
CCC(Sc1nnc2c3ccccc3n(CC)c2n1)C(=O)Nc1sc2c(c1C#N)CCCC2 (configuration not stated)	163*	0	12	9	157*
CCCCN(C=O)c1c(CC)nc2c(OCc3ccc(Cl)cc3)cccn12	/	-1	/	/	/
CCOC(=O)C1=C(C)N=C2c3ccccc3C(=O)C2C1c1ccc(C)cc1 (configuration not stated)	32*	-1	2	74*	28*
O=C1c2ccccc2C(=O)N1CCCOCc1c[nH]c(=O)[nH]c1=O	32*	1	-1	-29	0
Cn1c(/C=C/c2ccc(Cl)cc2Cl)c([N+](=O)[O-])c(=O)n(C)c1=O	38*	-9	26	/	39*
